Measurements reported in ChEMBL document CHEMBL5104225, “Synthesis and structure-activity relationship studies of N-terminal analogues of the lipopeptide antibiotics brevicidine and laterocidine” (RSC Med Chem, 2022).
Converted amounts (≈) assume the structure as drawn. Bridge positions count the residues as written; N and C are the ends. Square brackets hold non-standard residues; d marks the D form. Peptide text beside a SMILES is read from it. * marks the point of attachment. Decanoyl = CCCCCCCCCC(=O)*; dOrn = NCCC[C@@H](N)C(=O)O; Orn = NCCC[C@H](N)C(=O)O; Butyryl = CCCC(=O)*

What was measured:
Assay type in all cases: functional
Escherichia coli [1] = test: Antibacterial activity against Escherichia coli ATCC 25922 assessed as inhibition of bacterial growth incubated for 18 hrs by CLSI protocol based method
Method in brief: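 Broth microdilution MIC. Strain streaked from glycerol stock on sheep blood agar (16 h, 37 °C); a colony was grown in TSB at 37 °C, 220 rpm, to OD600 about 0.5. Cells were diluted in MHB to 2×10^5 CFU/mL and added 1:1 to serial dilutions in MHB in polypropylene plates.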

Klebsiella pneumoniae = test: Antibacterial activity against Klebsiella pneumoniae ATCC 13883 assessed as inhibition of bacterial growth incubated for 18 hrs by CLSI protocol based method
Method in brief: (§1)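 Single colonies from blood agar (16 h, 37 °C) grown in TSB at 37 °C, 220 rpm to OD600 ~0.5, then diluted in MHB to 2×10^5 CFU/mL. Mixed with serial MHB dilutions of DMSO stocks in polypropylene plates, sealed, and incubated 18 h at 37 °C, 600 rpm. MIC was taken as the lowest concentration with no visible growth; three technical replicates.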

Acinetobacter baumannii = test: Antibacterial activity against Acinetobacter baumannii ATCC 17961 assessed as inhibition of bacterial growth incubated for 18 hrs by CLSI protocol based method; method in brief: as §1
Pseudomonas aeruginosa = test: Antibacterial activity against Pseudomonas aeruginosa PAO1 assessed as inhibition of bacterial growth incubated for 18 hrs by CLSI protocol based method; method in brief: as §1
Staphylococcus aureus = test: Antibacterial activity against Staphylococcus aureus USA300 assessed as inhibition of bacterial growth incubated for 18 hrs by CLSI protocol based method; method in brief: as §1
Escherichia coli [2] = test: Antibacterial activity against colistin-resistant Escherichia coli ATCC 25922 carrying MCR-1 gene assessed as inhibition of bacterial growth incubated for 18 hrs by CLSI protocol based method
Method in brief: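 Broth microdilution MIC. MCR-1 strain grown from glycerol stock in TSB with kanamycin (16 h, 37 °C, 220 rpm), diluted 100-fold in the same medium and grown to OD600 about 0.5. Cells were diluted in MHB to 2×10^5 CFU/mL and added 1:1 to serial dilutions in MHB. Incubated 18 h, 37 °C, 600 rpm; visual lowest no-growth concentration; three technical replicates.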

Row | Compound | MIC (Escherichia coli [1]) | MIC (Klebsiella pneumoniae) | MIC (Acinetobacter baumannii) | MIC (Pseudomonas aeruginosa) | MIC (Staphylococcus aureus) | MIC (Escherichia coli [2])
1 | CC[C@H](C)[C@@H]1NC(=O)[C@@H](NC(=O)[C@H](Cc2c[nH]c3ccccc23)NC(=O)[C@@H](CCCN)NC(=O)CNC(=O)[C@H](CCCN)NC(=O)[C@@H](CCCN)NC(=O)[C@@H](Cc2c[nH]c3ccccc23)NC(=O)[C@@H](Cc2ccc(O)cc2)NC(=O)[C@H](N)CC(N)=O)[C@@H](C)OC(=O)[C@H](CO)NC(=O)CNC1=O | > 32 µg/mL | > 32 µg/mL | > 32 µg/mL | 16 µg/mL (≈ 11.4 µM) | > 32 µg/mL | 
2 | CC[C@H](C)[C@@H]1NC(=O)[C@@H](NC(=O)[C@H](Cc2c[nH]c3ccccc23)NC(=O)[C@@H](CCCN)NC(=O)CNC(=O)[C@H](CCCN)NC(=O)[C@@H](CCCN)NC(=O)[C@@H](Cc2c[nH]c3ccccc23)NC(=O)[C@@H](Cc2ccc(O)cc2)NC(=O)[C@@H](CC(N)=O)NC(C)=O)[C@@H](C)OC(=O)[C@H](CO)NC(=O)CNC1=O (Ac-[dN][dY][dW][dOrn][Orn]G[dOrn]WTIGS; ester 9-C) | > 32 µg/mL | > 32 µg/mL | > 32 µg/mL | 8 µg/mL (≈ 5.52 µM) | > 32 µg/mL | 
3 | CC[C@H](C)[C@@H]1NC(=O)[C@@H](NC(=O)[C@H](Cc2c[nH]c3ccccc23)NC(=O)[C@@H](CCCN)NC(=O)CNC(=O)[C@H](CCCN)NC(=O)[C@@H](CCCN)NC(=O)[C@@H](Cc2c[nH]c3ccccc23)NC(=O)[C@@H](Cc2ccc(O)cc2)NC(=O)[C@@H](CO)NC(C)=O)[C@@H](C)OC(=O)CNC(=O)CNC(=O)[C@H](CC(N)=O)NC1=O (Ac-[dS][dY][dW][dOrn][Orn]G[dOrn]WTINGG; ester 9-C) | > 32 µg/mL | > 32 µg/mL | > 32 µg/mL | 16 µg/mL (≈ 10.6 µM) | > 32 µg/mL | 
4 | CCCC(=O)N[C@H](CC(N)=O)C(=O)N[C@H](Cc1ccc(O)cc1)C(=O)N[C@H](Cc1c[nH]c2ccccc12)C(=O)N[C@H](CCCN)C(=O)N[C@@H](CCCN)C(=O)NCC(=O)N[C@H](CCCN)C(=O)N[C@@H](Cc1c[nH]c2ccccc12)C(=O)N[C@@H]1C(=O)N[C@@H]([C@@H](C)CC)C(=O)NCC(=O)N[C@@H](CO)C(=O)O[C@@H]1C (Butyryl-[dN][dY][dW][dOrn][Orn]G[dOrn]WTIGS; ester 9-C) | 32 µg/mL (≈ 21.7 µM) | 8 µg/mL (≈ 5.41 µM) | 32 µg/mL (≈ 21.7 µM) | 16 µg/mL (≈ 10.8 µM) | > 32 µg/mL | 32 µg/mL (≈ 21.7 µM)
5 | CCCC(=O)N[C@H](CO)C(=O)N[C@H](Cc1ccc(O)cc1)C(=O)N[C@H](Cc1c[nH]c2ccccc12)C(=O)N[C@H](CCCN)C(=O)N[C@@H](CCCN)C(=O)NCC(=O)N[C@H](CCCN)C(=O)N[C@@H](Cc1c[nH]c2ccccc12)C(=O)N[C@@H]1C(=O)N[C@@H]([C@@H](C)CC)C(=O)N[C@@H](CC(N)=O)C(=O)NCC(=O)NCC(=O)O[C@@H]1C (Butyryl-[dS][dY][dW][dOrn][Orn]G[dOrn]WTINGG; ester 9-C) | 16 µg/mL (≈ 10.4 µM) | 32 µg/mL (≈ 20.9 µM) | > 32 µg/mL | 8 µg/mL (≈ 5.21 µM) | > 32 µg/mL | 32 µg/mL (≈ 20.9 µM)
6 | CCCCCCCCCC(=O)N[C@H](CC(N)=O)C(=O)N[C@H](Cc1ccc(O)cc1)C(=O)N[C@H](Cc1c[nH]c2ccccc12)C(=O)N[C@H](CCCN)C(=O)N[C@@H](CCCN)C(=O)NCC(=O)N[C@H](CCCN)C(=O)N[C@@H](Cc1c[nH]c2ccccc12)C(=O)N[C@@H]1C(=O)N[C@@H]([C@@H](C)CC)C(=O)NCC(=O)N[C@@H](CO)C(=O)O[C@@H]1C (Decanoyl-[dN][dY][dW][dOrn][Orn]G[dOrn]WTIGS; ester 9-C) | 4 µg/mL (≈ 2.56 µM) | 4 µg/mL (≈ 2.56 µM) | 4 µg/mL (≈ 2.56 µM) | 8 µg/mL (≈ 5.12 µM) | 32 µg/mL (≈ 20.5 µM) | 4 µg/mL (≈ 2.56 µM)
7 | CCCCCCCCCC(=O)N[C@H](CO)C(=O)N[C@H](Cc1ccc(O)cc1)C(=O)N[C@H](Cc1c[nH]c2ccccc12)C(=O)N[C@H](CCCN)C(=O)N[C@@H](CCCN)C(=O)NCC(=O)N[C@H](CCCN)C(=O)N[C@@H](Cc1c[nH]c2ccccc12)C(=O)N[C@@H]1C(=O)N[C@@H]([C@@H](C)CC)C(=O)N[C@@H](CC(N)=O)C(=O)NCC(=O)NCC(=O)O[C@@H]1C (Decanoyl-[dS][dY][dW][dOrn][Orn]G[dOrn]WTINGG; ester 9-C) | 2 µg/mL (≈ 1.24 µM) | 2 µg/mL (≈ 1.24 µM) | 2 µg/mL (≈ 1.24 µM) | 2 µg/mL (≈ 1.24 µM) | > 32 µg/mL | 2 µg/mL (≈ 1.24 µM)
